# Compound activity: PubChem BioAssay, several laboratories
# Shown are actives, neighbours in structure and some others; about 3.9% of the full set was active somewhere.
# STAT1 inh = reduces IFN-gamma driven STAT1 reporter signal | NIH 3T3 STAT1-luciferase reporter, luminescence | inhibition, % at 5.5 µM | AID 920 | actives 0.35% (n = 200,000);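 active = inhibition above a set limit, the mean inhibition across all tested compounds plus 3 SD, cut at about 34% in these data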;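 also: 0% = IFN-gamma with DMSO and 100% = IFN-gamma with 300 µM nifuroxazide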
# STAT3 activator = STAT3 signaling activation | U3A cells, IL-6 STAT3-luciferase reporter, luminescence; 100% = signal with IL-6 EC80 alone | activation (% of control), % at 5.6 µM | actives 0.91% (n = 190,000) | AID 871;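 active = activation above the screen-wide mean of compound activation plus 3 SD, cut at about 130% in these data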;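 also: 0% = background luminescence of wells with medium and substrate only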
#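 Assay system – human STAT1-deficient U3A cells with stable STAT3-luciferase reporter · Also added – IL-6 (33 ng/mL) · Schedule – compound 1 h, then IL-6 6 h at 37 °C · Technique – reporter luminescence signal · Evaluation – % activation versus median of IL-6-stimulated wells · Benchmarks – IL-6-only wells as 100% reference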
# Pf gametocyte = P. falciparum stage V gametocyte viability inhibition. inhibition, % at 10.9 µM. AID 743093. actives 0.065% (n = 150,000). P. falciparum stage V gametocytes, ATP luminescence, 24 h;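 active = inhibition above the mean plus 3 SD of compounds within the control limits, set per campaign, cut at about 38% in these data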;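 also: 0% = DMSO wells and 100% = medium only without gametocytes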
# STAT1 activator = STAT1 signaling activation. NIH 3T3 STAT1-luciferase reporter, IFN-gamma, luminescence; 100% = IFN-gamma alone, no compound. activation (% of control), % at 5.5 µM. actives 2.6% (n = 200,000);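 active = activation above the screen-wide mean activation plus 3 SD, cut at about 130% in these data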;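 also: raw ratio to IFN-gamma control signal so 100% means no change and 0% no light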
# APP 5'UTR act = activates APP 5'UTR luciferase reporter; SH-SY5Y APP 5'UTR luciferase reporter, luminescence; zero percent = DMSO vehicle wells; activation, % at 2 µM; actives 1% (n = 190,000); AID 1276;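 active = activation above a set limit, based on mean plus 3 SD of controls, cut at about 140% in these data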
# NF-kB expr up = NF-kB expression increase, human neuronal cells; NF-kB reporter expression; hits give high values; actives 1.6% (n = 190,000); fold change at 12.5 µM; in the data active = fold change above about 3.3
# Numbers without * were called inactive; / = no result given.
SMILES,STAT1 inh,STAT3 activator,Pf gametocyte,STAT1 activator,APP 5'UTR act,NF-kB expr up
O=C(Nc1nc2ccccc2[nH]1)c1ccccc1F,78*,13,23,30,-1,0.37
c1ccc(CCc2nc3ccccc3[nH]2)cc1,-23,98,-14,119,58,1.9
C[N+](C)=C1SCC(C)(/C=N/O)S1 (stereo not given),/,/,13,/,/,/
CCOC(=O)CNC(=O)CSc1nnc(NC(=O)c2ccc(C)cc2)s1,59*,39,-12,44,37,2.8
CCN=C1S/C(=C\c2ccc(-c3cccc(C(=O)O)c3)o2)C(=O)N1CC,-20,131,/,118,185*,2.2
COc1ccc(/C=C/C(=O)N2CCN(S(=O)(=O)/C=C/c3ccccc3)CC2)cc1OC,2,98,/,98,-1,1.1
Cc1cc(=O)[nH]c(SCn2nnc3ccccc3c2=O)n1,1,101,/,100,-1,1.1
COCCNc1oc(-c2ccc(Cl)cc2)nc1C#N,-32,101,/,129*,50,2.4
COCCNC(=O)c1cc(-c2cccc(OC)c2)on1,-17,94,11,115,57,3.2
Cc1ccc(C(=O)Nc2ccc(C(F)(F)F)n(C)c2=O)cc1,-37,104,-8,133*,71,0.99
O=C(/C=C/Nc1ccccc1Br)c1ccccn1,94*,10,/,17,-16,0.35
COCCn1nnnc1C(c1cc2cc(C)ccc2[nH]c1=O)N1CCCCCC1 (stereo not given),0,112,/,100,8,1.1
CN(C1CCS(=O)(=O)C1)S(=O)(=O)c1ccccc1 (stereo not given),-5,106,38*,105,4,1.1
CC(=O)Nc1ccc(CN2CCc3c([nH]c4ccccc34)C2c2ccccn2)cc1 (stereo not given),4,127,4,96,23,1.1
Cc1ccc(C(=O)Nc2cccnc2)cc1S(=O)(=O)N1CCOCC1,4,100,/,96,-2,1.6
COc1ccc(-c2csc(NC(=O)c3ccccc3NS(=O)(=O)c3ccc(F)c(F)c3)n2)cc1,63*,37,13,40,6,0.8
CSc1ccc(N=Nc2c(C)[nH]n(C)c2=O)cc1,/,/,-2,/,/,/
Nc1ccc(-c2cc3ccccc3oc2=O)cc1,/,/,-7,/,/,/
O=C(O/N=C1/CCSc2ccccc21)c1ccc(F)cc1,-4,135*,/,104,2,1.2
Cc1cc(Br)ccc1OCCCCN1CCC(C)CC1,3,97,-13,97,5,0.94
Cc1ccc(C(=C2C3C=CC2C2C(=O)NC(=O)C32)c2ccc(C)cc2)cc1 (stereo not given),-1,102,/,101,-2,1.2
CCNc1nc(N2CCCC2)nc(N2CCCC2)n1,16,114,1,86,1,1.2
CC(C)(O)C#Cc1ccc(CN2CCN(Cc3ccsc3)C(CCO)C2)cc1 (stereo not given),2,100,/,96,-8,3.8*
O=C(Nc1ccccc1)c1ccc(-c2ccccc2)s1,-44,105,1,137*,60,2.4
Cc1cccc(-c2cc3c(nn2)-c2ccccc2C3=O)c1,2,78,/,99,/,6.9*
SMILES,STAT1 inh,STAT3 activator,Pf gametocyte,STAT1 activator,APP 5'UTR act,NF-kB expr up
Nc1ccc(-c2nc3ncccc3o2)cc1,/,/,-21,/,/,/
CN(C)S(=O)(=O)n1cnc([C@@H]2[C@H]3C(=O)OC[C@@H]3C[C@@]23N=CN(Cc2ccccc2)C3=O)c1,/,/,2,/,/,/
CC(=O)Nc1ccc(-c2cn3ccsc3n2)cc1,-40,81,/,136*,64,3.4*
O=C(Nc1ccc2c(c1)OCCO2)c1ccccn1,47*,45,-7,56,107,2.6
Cc1cccc(NC(=O)c2cnc3sccn3c2=O)n1,-25,96,/,122,-15,/
CN1CCCN(Cc2nc(-c3cccc(C(F)(F)F)c3)no2)CC1,-15,101,7,112,-1,1.2
CN(C)/C=C/C(=O)c1ccc(Oc2ncccn2)cc1,-8,110,0,108,-11,1.4
CC(NC(=O)CCc1nnc(CCCc2ccccc2)o1)c1ccccc1 (stereo not given),-33,105,50*,128,30,2.1
Cc1ccc(/C=N/NC(=O)c2ccc(Br)o2)s1,-9,109,11,108,42,2
C=CCOc1ccc(/C=N/Nc2ccccn2)cc1OC,-44,88,/,138*,91,2.5
Cc1ccc(NC(=O)/C=C/C(=O)O)c([N+](=O)[O-])c1,0,91,/,100,13,1.3
NC(=O)C(=O)N/N=C1\CCc2ccccc21,-34,116,13,131*,41,1.5
CCCCn1nc2cc(C(=O)NCCc3cccs3)ccc2c1OCC,-14,100,-13,113,7,1.3
Cc1ccc(Cl)c(OCC(=O)Nc2ccc3c(c2)OCCO3)c1,-25,97,-41,123,160*,3.8*
O=S1(=O)CCOCCCN1Cc1ccc(Cl)cc1,/,/,-3,/,/,/
O=C(/C=C\Nc1ccccn1)c1ccccc1,45*,33,-12,59,157*,3.5*
COCCN(C(=O)c1ccccc1OC)c1nnc(C)s1,0,134*,-5,100,16,1.4
Cc1nc(NC(=O)/C=C/c2ccc(C(C)(C)C)cc2)sc1C(=O)N(C)C,-6,110,-1,105,-1,1.1
O=C(Nc1ccccc1C(=O)Nc1ccccc1)c1ccccc1Br,/,/,-13,/,/,/
CC(C)c1nc2sc3c(=O)n(N)cnc3c2c2c1COC(C)(C)C2,4,101,11,96,24,1.1
Fc1cccc(F)c1CSc1nc2ccccc2[nH]1,-48,89,10,145*,156*,7.2*
Cc1ccc(OCCOc2cccc(Br)c2)c([N+](=O)[O-])n1,-35,104,/,132*,54,2.5
Fc1cccc(/C=N/Nc2ccc3ccccc3n2)c1,34,52,-4,68,225*,1.2
Cc1ccc(NC(=O)/C=C/c2cccs2)c([N+](=O)[O-])c1,-51,98,-37,146*,173*,7*
CC(C)NC(=O)c1cc(-c2ccco2)on1,-18,103,/,117,35,1.5
CCN(CC)c1ccc(/C=N/N2CCN(Cc3ccccc3)CC2)c(O)c1,4,91,0,97,7,1.3
[O-]/[N+](=C/c1ccc(F)cc1)c1ccc(Cl)cc1,-15,120,/,114,39,4*
O=C(Nc1ccc2c(c1)ncn2-c1ccccc1)c1ccco1,-55,95,/,140*,70,1.2
Cc1cc(C)c(C#N)c(SCc2nnc(-c3ccccc3[N+](=O)[O-])o2)n1,-43,107,1,140*,213*,3.2
